Measurements from ChEMBL document CHEMBL4325893, “Synthesis and antibacterial profiles of targeted triclosan derivatives” (2019).

Key:
[1] = Antibacterial activity against Salmonella enterica subspecies enterica serotype Indiana OCC 597 after 18 hrs; format: functional, Salmonella enterica subsp. enterica serovar Indiana; conditions: OCC 597, 18 h
Procedure, shortened: (§1)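 Broth microdilution in Nutrient Broth No. 2; stocks in ethanol diluted to 0.01–128 µg/ml (triclosan) or 0.25–256 µg/ml (glycosides). Overnight 37 °C NB2 cultures diluted 1 in 10^4 in saline and added to the dilutions. Incubation at 37 °C with agitation, OD read every 15 min; MIC is the lowest concentration preventing any OD rise after 18 h.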

[2] = tested on: Streptococcus viridans; experiment: Antibacterial activity against Streptococcus viridans OCC 234 after 18 hrs; format: functional; conditions: OCC 234, 18 h
Procedure, shortened: (§2)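 Broth microdilution in Nutrient Broth No. 2. Ethanol stocks were diluted in broth to 0.01–128 µg/ml for triclosan and 0.25–256 µg/ml for glycosides. Overnight 37°C NB2 cultures were diluted 1 in 10^4 in saline and added to the wells. Plates were incubated at 37°C with OD read every 15 min after agitation. MIC was the lowest concentration giving no OD increase at 18 h.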

[3] = tested on: Staphylococcus aureus; experiment: Antibacterial activity against Staphylococcus aureus NCTC 13758 after 18 hrs; format: functional; conditions: NCTC 13758, 18 h; procedure, shortened: as §1
[4] = tested on: Klebsiella aerogenes; experiment: Antibacterial activity against Klebsiella aerogenes NCTC 8167 after 18 hrs; format: functional; conditions: NCTC 8167, 18 h; procedure, shortened: as §1
[5] = Antibacterial activity against Salmonella enterica subspecies enterica serotype Arizonae OCC 706 after 18 hrs; format: functional, Salmonella enterica subsp. enterica serovar Arizonae; conditions: OCC 706, 18 h; procedure, shortened: as §1
[6] = tested on: Staphylococcus aureus; experiment: Antibacterial activity against Staphylococcus aureus ATCC 29213 after 18 hrs; format: functional; conditions: ATCC 29213, 18 h; procedure, shortened: as §1
[7] = tested on: Escherichia coli; experiment: Antibacterial activity against Escherichia coli 700728 after 18 hrs; format: functional; conditions: Escherichia coli, 700728, 18 h; procedure, shortened: as §1
[8] = tested on: Aeromonas hydrophila; experiment: Antibacterial activity against Aeromonas hydrophila OCC 778 after 18 hrs; format: functional; conditions: OCC 778, 18 h; procedure, shortened: as §1
[9] = tested on: Staphylococcus aureus; experiment: Antibacterial activity against Staphylococcus aureus OCC 104 after 18 hrs; format: functional; conditions: OCC 104, 18 h; procedure, shortened: as §1
[10] = tested on: Streptococcus pneumoniae; experiment: Antibacterial activity against Streptococcus pneumoniae ATCC 49619 after 18 hrs; format: functional; conditions: ATCC 49619, 18 h; procedure, shortened: as §2
[11] = tested on: Escherichia coli; experiment: Antibacterial activity against Escherichia coli ATCC 35218 after 18 hrs; format: functional; conditions: ATCC 35218, 18 h; procedure, shortened: as §1
[12] = tested on: Staphylococcus epidermidis; experiment: Antibacterial activity against Staphylococcus epidermidis 155 after 18 hrs; format: functional; conditions: Staphylococcus epidermidis, 155, 18 h; procedure, shortened: as §1
[13] = tested on: Proteus vulgaris; experiment: Antibacterial activity against Proteus vulgaris OCC 195 after 18 hrs; format: functional; conditions: OCC 195, 18 h; procedure, shortened: as §1
[14] = tested on: Serratia marcescens; experiment: Antibacterial activity against Serratia marcescens OCC 217 after 18 hrs; format: functional; conditions: OCC 217, 18 h; procedure, shortened: as §1
[15] = tested on: Escherichia coli; experiment: Antibacterial activity against Escherichia coli NCTC 13216 after 18 hrs; format: functional; conditions: NCTC 13216, 18 h; procedure, shortened: as §1
[16] = tested on: Enterococcus faecalis; experiment: Antibacterial activity against Enterococcus faecalis ATCC 33186 after 18 hrs; format: functional; conditions: ATCC 33186, 18 h; procedure, shortened: as §1
[17] = tested on: Staphylococcus aureus; experiment: Antibacterial activity against Staphylococcus aureus ATCC 25923 after 18 hrs; format: functional; conditions: ATCC 25923, 18 h; procedure, shortened: as §1
[18] = tested on: Salmonella typhimurium; experiment: Antibacterial activity against Salmonella enterica subspecies enterica serotype typhimurium ATCC 14028 after 18 hrs; format: functional, Salmonella enterica subsp. enterica serovar Typhimurium; conditions: ATCC 14028, 18 h; procedure, shortened: as §1
[19] = tested on: Klebsiella pneumoniae; experiment: Antibacterial activity against Klebsiella pneumoniae ATCC 13883 after 18 hrs; format: functional; conditions: ATCC 13883, 18 h; procedure, shortened: as §1
[20] = tested on: Staphylococcus aureus; experiment: Antibacterial activity against Staphylococcus aureus OCC 106 after 18 hrs; format: functional; conditions: OCC 106, 18 h; procedure, shortened: as §1
[21] = tested on: Hafnia alvei; experiment: Antibacterial activity against Hafnia alvei 13337 after 18 hrs; format: functional; conditions: Hafnia alvei, 13337, 18 h; procedure, shortened: as §1
[22] = Antibacterial activity against Salmonella enterica subspecies enterica serotype Poona NCTC 4840 after 18 hrs; format: functional, Salmonella enterica subsp. enterica serovar Poona; conditions: NCTC 4840, 18 h; procedure, shortened: as §1
[23] = tested on: Citrobacter freundii; experiment: Antibacterial activity against Citrobacter freundii 8090 after 18 hrs; format: functional; conditions: Citrobacter freundii, 8090, 18 h; procedure, shortened: as §1
[24] = tested on: Streptococcus pyogenes; experiment: Antibacterial activity against Streptococcus pyogenes ATCC 19615 after 18 hrs; format: functional; conditions: ATCC 19615, 18 h; procedure, shortened: as §2
[25] = tested on: Klebsiella aerogenes; experiment: Antibacterial activity against Enterobacter aerogenes ATCC 13048 after 18 hrs; format: functional; conditions: ATCC 13048, 18 h; procedure, shortened: as §1
[26] = tested on: Klebsiella pneumoniae; experiment: Antibacterial activity against Klebsiella pneumoniae ATCC 10031 after 18 hrs; format: functional; conditions: ATCC 10031, 18 h; procedure, shortened: as §1
[27] = tested on: Staphylococcus saprophyticus; experiment: Antibacterial activity against Staphylococcus saprophyticus ATCC 15305 after 18 hrs; format: functional; conditions: ATCC 15305, 18 h; procedure, shortened: as §2
[28] = tested on: Staphylococcus aureus; experiment: Antibacterial activity against Staphylococcus aureus ATCC 9144 after 18 hrs; format: functional; conditions: ATCC 9144, 18 h; procedure, shortened: as §1
[29] = tested on: Staphylococcus aureus; experiment: Antibacterial activity against Staphylococcus aureus ATCC 6538P after 18 hrs; format: functional; procedure, shortened: as §1
[30] = tested on: Escherichia coli; experiment: Antibacterial activity against Escherichia coli ATCC 25922 after 18 hrs; format: functional; conditions: ATCC 25922, 18 h; procedure, shortened: as §1
[31] = tested on: Staphylococcus epidermidis; experiment: Antibacterial activity against Staphylococcus epidermidis ATCC 12228 after 18 hrs; format: functional; conditions: ATCC 12228, 18 h; procedure, shortened: as §1
[32] = tested on: Streptococcus agalactiae; experiment: Antibacterial activity against Streptococcus agalactiae OCC 182 after 18 hrs; format: functional; conditions: OCC 182, 18 h; procedure, shortened: as §2
[33] = tested on: Salmonella enteritidis; experiment: Antibacterial activity against Salmonella enterica subspecies enterica serotype Enteritidis 13076 after 18 hrs; format: functional, Salmonella enterica subsp. enterica serovar Enteritidis; conditions: Salmonella enterica, 13076, 18 h; procedure, shortened: as §1
[34] = tested on: Bacillus cereus; experiment: Antibacterial activity against Bacillus cereus ATCC 14579 after 18 hrs; format: functional; conditions: ATCC 14579, 18 h; procedure, shortened: as §1
[35] = tested on: Streptococcus pneumoniae; experiment: Antibacterial activity against Streptococcus pneumoniae 6305 after 18 hrs; format: functional; conditions: Streptococcus pneumoniae, 6305, 18 h; procedure, shortened: as §2
[36] = tested on: Bacillus subtilis; experiment: Antibacterial activity against Bacillus subtilis NCTC 10073 after 18 hrs; format: functional; conditions: NCTC 10073, 18 h; procedure, shortened: as §1
[37] = tested on: Escherichia coli; experiment: Antibacterial activity against Escherichia coli OCC 122 after 18 hrs; format: functional; conditions: OCC 122, 18 h; procedure, shortened: as §1
[38] = tested on: Staphylococcus haemolyticus; experiment: Antibacterial activity against Staphylococcus haemolyticus OCC 2223 after 18 hrs; format: functional; conditions: OCC 2223, 18 h; procedure, shortened: as §2
[39] = tested on: Enterococcus faecium; experiment: Antibacterial activity against Enterococcus faecium ATCC 19434 after 18 hrs; format: functional; conditions: ATCC 19434, 18 h; procedure, shortened: as §1
[40] = tested on: Enterococcus faecalis; experiment: Antibacterial activity against Enterococcus faecalis ATCC 29212 after 18 hrs; format: functional; conditions: ATCC 29212, 18 h; procedure, shortened: as §1
[41] = tested on: Staphylococcus aureus; experiment: Antibacterial activity against Staphylococcus aureus ATCC 6538 after 18 hrs; format: functional; conditions: ATCC 6538, 18 h; procedure, shortened: as §1
[42] = Antibacterial activity against Salmonella enterica subspecies enterica serotype Dublin OCC 627 after 18 hrs; format: functional, Salmonella enterica subsp. enterica serovar Dublin; conditions: OCC 627, 18 h; procedure, shortened: as §1
[43] = tested on: Escherichia coli; experiment: Antibacterial activity against Escherichia coli ATCC 11775 after 18 hrs; format: functional; procedure, shortened: as §1
[44] = tested on: Escherichia hermannii; experiment: Antibacterial activity against Escherichia hermannii 33650 after 18 hrs; format: functional; conditions: Atlantibacter hermannii, 33650, 18 h; procedure, shortened: as §1
[45] = tested on: Proteus mirabilis; experiment: Antibacterial activity against Proteus mirabilis ATCC 12453 after 18 hrs; format: functional; conditions: ATCC 12453, 18 h; procedure, shortened: as §1
[46] = Antibacterial activity against Salmonella enterica subspecies enterica serotype Nottingham NCTC 7832 after 18 hrs; format: functional, Salmonella enterica subsp. enterica serovar Nottingham; conditions: NCTC 7832, 18 h; procedure, shortened: as §1
[47] = Antibacterial activity against Salmonella enterica subspecies enterica serotype Virchow NCTC 5742 after 18 hrs; format: functional, Salmonella enterica subsp. enterica serovar Virchow; conditions: NCTC 5742, 18 h; procedure, shortened: as §1
[48] = tested on: Escherichia coli; experiment: Antibacterial activity against Escherichia coli ATCC 10536 after 18 hrs; format: functional; conditions: ATCC 10536, 18 h; procedure, shortened: as §1
[49] = tested on: Pseudomonas aeruginosa; experiment: Antibacterial activity against Pseudomonas aeruginosa ATCC 27853 after 18 hrs; format: functional; conditions: ATCC 27853, 18 h; procedure, shortened: as §1
[50] = tested on: Escherichia coli; experiment: Antibacterial activity against Escherichia coli ATCC 8739 after 18 hrs; format: functional; conditions: ATCC 8739, 18 h; procedure, shortened: as §1
[51] = tested on: Cronobacter sakazakii; experiment: Antibacterial activity against Cronobacter sakazakii 29544 after 18 hrs; format: functional; conditions: Cronobacter sakazakii, 29544, 18 h; procedure, shortened: as §1
[52] = Antibacterial activity against Enterobacter cloacae ATCC 13047 after 18 hrs; format: functional, Enterobacter cloacae subsp. cloacae; conditions: ATCC 13047, 18 h; procedure, shortened: as §1
[53] = Antibacterial activity against Salmonella enterica subspecies enterica serotype Pullorum OCC 273 after 18 hrs; format: functional, Salmonella enterica subsp. enterica serovar Pullorum; conditions: OCC 273, 18 h; procedure, shortened: as §1
[54] = tested on: Salmonella enterica subsp. enterica serovar Abony; experiment: Antibacterial activity against Salmonella enterica subspecies enterica serotype Abony NCTC 6017 after 18 hrs; format: functional; conditions: NCTC 6017, 18 h; procedure, shortened: as §1
[55] = Antibacterial activity against Salmonella enterica subspecies enterica serotype Infantis OCC 2133 after 18 hrs; format: functional, Salmonella enterica subsp. enterica serovar Infantis; conditions: OCC 2133, 18 h; procedure, shortened: as §1
[56] = tested on: Staphylococcus epidermidis; experiment: Antibacterial activity against Staphylococcus epidermidis ATCC 14990 after 18 hrs; format: functional; conditions: ATCC 14990, 18 h; procedure, shortened: as §1
[57] = tested on: Citrobacter freundii; experiment: Antibacterial activity against Citrobacter freundii OCC 851 after 18 hrs; format: functional; conditions: OCC 851, 18 h; procedure, shortened: as §1

Measured: MIC

OC[C@H]1O[C@@H](Oc2cc(Cl)ccc2Oc2ccc(Cl)cc2Cl)[C@H](O)[C@@H](O)[C@H]1O
2 µg/mL: [44]
0.5 to 32 µg/mL: [7] | [11] | [15] | [30] | [37] | [43] | [48] | [50]
4 µg/mL: [4] | [45]
8 µg/mL: [13] | [23] | [25] | [27] | [51] | [57]
2 to 16 µg/mL: [1] | [5] | [18] | [22] | [33] | [42] | [46] | [47] | [53] | [54] | [55]
128 µg/mL: [10] | [16] | [24] | [35] | [40]
> 256 µg/mL: [14] | [39] | [49]
256 µg/mL: [2] | [8] | [32] | [34]
32 µg/mL: [36]
0.5 µg/mL: all other assays above
